Source: ChEMBL document CHEMBL2034832, “12-N-Methylated 5,6-dihydrobenzo[c]acridine derivatives: a new class of highly selective ligands for c-myc G-quadruplex DNA” (Eur J Med Chem, 2012)
The source made the active and inactive calls. No cut-off for these calls is given here.

Legend:
Nucleic Acid [1] = test: Binding affinity to c-myc quadruplex DNA Pu27 assessed as inhibition of c-myc amplification by PCR-stop assay; assay type: nucleic-acid assay
Method in brief: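 Pu27 template with partly complementary primer, 10 μM each, […], 2.5 U Taq and ligand at 1, 5, 10 or 25 μM (one series 50 μM). Cycling: 94 °C 2 min, then 30 × (94 °C, 58 °C, 72 °C, 30 s each). Products run on 16% native PAGE, GelRed stain; IC50 for 50% loss of amplification.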

Nucleic Acid [2] = test: Binding affinity to duplex DNA F10T assessed as change in melting temperature at 2 uM by FRET-melting assay; assay type: nucleic-acid assay
Method in brief: (§1)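 FRET melting of 0.2 μM dual-labelled oligo (FPu18T, FAM/TAMRA c-myc G-quadruplex; or F10T, HEG-linked hairpin duplex) in 10 mM Tris-HCl pH 7.2, 0.2 mM KCl, with or without 2 μM ligand. Excitation 470 nm, emission 530 nm, read every 1 °C from 37–99 °C after 30 s hold. ΔTm = Tm(DNA+ligand) − Tm(DNA); mean ± SD of at least three runs.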

Nucleic Acid [3] = test: Binding affinity to c-myc quadruplex DNA FPu18T assessed as change in melting temperature at 2 uM by FRET-melting assay; assay type: nucleic-acid assay; method in brief: as §1
Nucleic Acid [4] = test: Binding affinity to c-myc quadruplex DNA Pu27 assessed as conformational change up to 10 uM by circular dichroism in the presence of 100 mM K+; assay type: nucleic-acid assay
Method in brief: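 CD titration of 1 μM Pu27, annealed (95 °C 5 min, slow cool, 4 °C overnight) in 10 mM Tris-HCl pH 7.2, 100 mM KCl. Ligand added stepwise (0.5–10 eq.) at 25 °C, ≥10 min equilibration per addition. Spectra 230–430 nm, 1 cm cell, average of two scans, buffer baseline subtracted.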

Nucleic Acid [5] = test: Binding affinity to immobilised c-myc quadruplex DNA G4 by SPR assay; assay type: nucleic-acid assay
Method in brief: (§2)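 SPR: biotinylated DNA captured (~1000 RU) on GLH chip, blank reference cell. Running buffer 50 mM Tris-HCl pH 7.2, 100 mM KCl. Ligand at 0.3125–10 μM injected at 100 μL/min, 400 s association and 400 s dissociation, 25 °C; NaOH regeneration. KD by equilibrium analysis; mean ± SD of at least two runs.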

Nucleic Acid [6] = test: Binding affinity to c-myc quadruplex DNA FPu18T assessed as change in melting temperature at 2 uM by FRET-melting assay in the presence of excess of ds26 duplex DNA; assay type: nucleic-acid assay
Method in brief: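 Competition FRET melting: 0.2 μM FPu18T with 2 μM ligand in 10 mM Tris-HCl pH 7.2, 0.2 mM KCl, plus varying amounts of unlabelled self-complementary ds26 duplex as competitor. Fluorescence at 470/530 nm recorded per 1 °C step over 37–99 °C.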

Nucleic Acid [7] = test: Binding affinity to c-myc quadruplex DNA Pu27 assessed as conformational change up to 10 uM by circular dichroism in the absence of 100 mM K+; assay type: nucleic-acid assay
Method in brief: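 K+-free CD: 1 μM Pu27 in 10 mM Tris-HCl pH 7.2 with ligand at 0, 3, 5 or 10 μM, co-annealed (95 °C 5 min, slow cool, 4 °C overnight). Spectra recorded at 25 °C over 230–430 nm, 1 cm cell, two scans averaged, buffer baseline subtracted.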

Nucleic Acid [8] = test: Binding affinity to immobilised duplex DNA up to 10 uM by SPR assay; assay type: nucleic-acid assay; method in brief: as §2
CA46 [9] = test: Down-regulation of c-myc gene expression in human CA46 cells at 0.5 to 5 uM after 4 days by RT-PCR analysis; assay type: functional, cell-based
Method in brief: (§3)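 Cells given ligand at 0.5, 1, 2.5 or 5 μM for 4 days. Total RNA (TRIpure) 2 μg reverse-transcribed with oligo dT18/M-MLV (42 °C 1 h). c-myc and β-actin amplified by PCR, run on 1% agarose; c-myc normalized to β-actin.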

CA46 [10] = test: Growth inhibition of c-myc NHE III1-deficient human CA46 cell line at 2.5 to 10 uM after 4 days by cell counting; assay type: functional, cell-based
Method in brief: (§4)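 Cells seeded at 1.0×10^5 per well and exposed to ligand (2.5, 5 or 10 μM) or 0.1% DMSO for 4 days. Cell counts and viability taken daily; three repeats per point.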

Ramos [11] = test: Growth inhibition of human Ramos cell line expressing c-myc NHE III1 after 4 days by cell counting; assay type: functional, cell-based; method in brief: as §4
Ramos [12] = test: Down-regulation of c-myc gene expression in human Ramos cells after 4 days by RT-PCR analysis; assay type: functional, cell-based; method in brief: as §3

IC50 (Nucleic Acid [1]) [µM] | ΔTm (Nucleic Acid [2]) [°C] | ΔTm (Nucleic Acid [3]) [°C] | Activity (Nucleic Acid [4]) | Kd (Nucleic Acid [5]) [µM] | Activity (Nucleic Acid [6]) | Activity (Nucleic Acid [7]) | Activity (Nucleic Acid [8]) | SMILES | Activity (CA46 [9]) | growth inhibition (GI) (CA46 [10]) | growth inhibition (GI) (Ramos [11]) | Activity (Ramos [12])
7.5 | 1.2 | 21.8 | Active | 0.6 | Active | Active | inactive | CCN(CC)CCCOc1c(OC)ccc2c1cc1c([n+]2C)-c2cc3c(cc2CC1)OCO3 | – | – | – | –
> 50 | 1 | 11 | Active | 2.8 | Active | Active | inactive | COc1cc2c(cc1OC)-c1nc3ccc(OC)c(OCCCN4CCCCC4)c3cc1CC2 | – | – | – | –
> 50 | 1 | 5.3 | Active | 1.4 | Active | Active | inactive | COc1ccc2nc3c(cc2c1OCCN1CCCC1)CCc1cc2c(cc1-3)OCO2 | – | – | – | –
9.5 | 0.5 | 19 | Active | 0.8 | Active | Active | inactive | COc1ccc2c(cc3c([n+]2C)-c2cc4c(cc2CC3)OCO4)c1OCCCN1CCN(C)CC1 | – | – | – | –
5.4 | 0.5 | 21.4 | Active | 0.6 | Active | Active | inactive | COc1ccc2c(cc3c([n+]2C)-c2cc4c(cc2CC3)OCO4)c1OCCCN1CCCCC1 | – | – | – | –
5 | 0.8 | 23.2 | Active | 0.6 | Active | Active | inactive | COc1cc2c(cc1OC)-c1c(cc3c(OCCCN4CCCCC4)c(OC)ccc3[n+]1C)CC2 | inactive | inactive | Dose-dependent effect | Dose-dependent effect
5.3 | 1.1 | 22.2 | Active | 0.4 | Active | Active | inactive | COc1ccc2c(cc3c([n+]2C)-c2cc4c(cc2CC3)OCO4)c1OCCCN1CCCC1 | – | – | – | –
> 50 | 1 | 6.2 | Active | 3 | Active | Active | inactive | CCN(CC)CCCOc1c(OC)ccc2nc3c(cc12)CCc1cc2c(cc1-3)OCO2 | – | – | – | –
> 50 | 1.6 | 6.3 | Active | 2.6 | Active | Active | inactive | CCN(CC)CCOc1c(OC)ccc2nc3c(cc12)CCc1cc2c(cc1-3)OCO2 | – | – | – | –
4.7 | 1.4 | 25.4 | Active | 0.6 | Active | Active | inactive | COc1cc2c(cc1OC)-c1c(cc3c(OCCCN4CCCC4)c(OC)ccc3[n+]1C)CC2 | – | – | – | –
> 50 | 0.4 | 11.2 | Active | 4.4 | Active | Active | inactive | CCN(CC)CCCOc1c(OC)ccc2nc3c(cc12)CCc1cc(OC)c(OC)cc1-3 | – | – | – | –
14 | 0.9 | 11.6 | Active | 1.2 | Active | Active | inactive | COc1ccc2c(cc3c([n+]2C)-c2cc4c(cc2CC3)OCO4)c1OCCCNC1CCCCC1 | – | – | – | –
